pIC50: −log10 of the molar value.
Key:
PHD2 = PHD2 (Homo sapiens, UniProt Q9GZT9); assay: PHD2 biochemical activity assay; settings: hydroxylation of CODD peptide substrate, MALDI-TOF MS
FIH = FIH (Homo sapiens, UniProt Q9NWT6); assay: FIH MALDI-TOF hydroxylation assay; format: biochemical
JMJD2E = molecular target: T1, JMJD2E (Homo sapiens, UniProt B2RXH2); assay: MALDI-TOF MS based demethylation assay, JMJD2E; format: biochemical
T1 sequence (B2RXH2 1-337): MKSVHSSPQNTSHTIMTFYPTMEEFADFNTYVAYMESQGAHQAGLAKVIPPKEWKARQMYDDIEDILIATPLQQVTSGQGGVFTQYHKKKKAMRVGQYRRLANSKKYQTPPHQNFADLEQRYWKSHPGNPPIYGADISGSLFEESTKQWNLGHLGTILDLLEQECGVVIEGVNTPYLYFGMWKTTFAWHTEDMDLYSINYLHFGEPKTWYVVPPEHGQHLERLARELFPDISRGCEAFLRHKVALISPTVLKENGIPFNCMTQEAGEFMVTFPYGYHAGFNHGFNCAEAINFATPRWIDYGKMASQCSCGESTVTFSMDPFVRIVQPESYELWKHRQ
How it was run: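 Enzyme: human JMJD2E catalytic domain (residues 1-337), expressed in E. coli as N-terminal His6-tagged protein and purified by Ni-affinity chromatography. Quenched reaction mixtures are mixed with α-cyano-4-hydroxycinnamic acid matrix and analysed by MALDI-TOF MS. Percentage demethylation comes from the relative intensities of the peptide methylation states. IC50 is derived from how percentage demethylation varies across inhibitor concentrations.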

JMJD2A = molecular target: T2, JMJD2A (Homo sapiens, UniProt O75164); assay: MALDI-TOF MS based demethylation assay, JMJD2A; format: biochemical
T2 sequence (O75164 1-1064): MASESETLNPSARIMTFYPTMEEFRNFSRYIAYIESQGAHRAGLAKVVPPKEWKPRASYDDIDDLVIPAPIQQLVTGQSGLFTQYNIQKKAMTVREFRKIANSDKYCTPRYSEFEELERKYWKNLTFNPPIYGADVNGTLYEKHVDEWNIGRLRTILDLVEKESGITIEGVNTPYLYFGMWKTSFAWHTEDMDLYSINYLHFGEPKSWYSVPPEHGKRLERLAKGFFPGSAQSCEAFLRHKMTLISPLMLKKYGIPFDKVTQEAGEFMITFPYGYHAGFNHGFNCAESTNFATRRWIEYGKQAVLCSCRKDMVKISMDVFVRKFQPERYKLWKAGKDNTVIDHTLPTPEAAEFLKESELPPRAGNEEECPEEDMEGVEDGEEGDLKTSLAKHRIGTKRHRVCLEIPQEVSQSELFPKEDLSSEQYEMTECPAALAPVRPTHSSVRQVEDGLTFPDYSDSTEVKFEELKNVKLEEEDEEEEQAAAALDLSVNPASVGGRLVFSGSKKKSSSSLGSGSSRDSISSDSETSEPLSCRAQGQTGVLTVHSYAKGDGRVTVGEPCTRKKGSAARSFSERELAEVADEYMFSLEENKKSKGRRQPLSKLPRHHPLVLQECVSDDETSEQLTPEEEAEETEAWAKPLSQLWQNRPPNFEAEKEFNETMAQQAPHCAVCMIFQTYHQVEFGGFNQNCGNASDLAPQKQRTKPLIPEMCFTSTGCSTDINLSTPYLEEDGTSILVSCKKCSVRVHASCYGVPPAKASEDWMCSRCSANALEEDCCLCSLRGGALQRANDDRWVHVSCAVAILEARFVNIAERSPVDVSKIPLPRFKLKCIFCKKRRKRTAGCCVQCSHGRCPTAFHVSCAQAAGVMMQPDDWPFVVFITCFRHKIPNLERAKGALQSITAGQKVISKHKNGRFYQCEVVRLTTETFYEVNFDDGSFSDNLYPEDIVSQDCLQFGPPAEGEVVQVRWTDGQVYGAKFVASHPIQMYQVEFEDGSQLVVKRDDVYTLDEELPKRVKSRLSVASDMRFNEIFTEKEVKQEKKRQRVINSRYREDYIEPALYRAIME

Chain of PHD2 (Q9GZT9 whole entry): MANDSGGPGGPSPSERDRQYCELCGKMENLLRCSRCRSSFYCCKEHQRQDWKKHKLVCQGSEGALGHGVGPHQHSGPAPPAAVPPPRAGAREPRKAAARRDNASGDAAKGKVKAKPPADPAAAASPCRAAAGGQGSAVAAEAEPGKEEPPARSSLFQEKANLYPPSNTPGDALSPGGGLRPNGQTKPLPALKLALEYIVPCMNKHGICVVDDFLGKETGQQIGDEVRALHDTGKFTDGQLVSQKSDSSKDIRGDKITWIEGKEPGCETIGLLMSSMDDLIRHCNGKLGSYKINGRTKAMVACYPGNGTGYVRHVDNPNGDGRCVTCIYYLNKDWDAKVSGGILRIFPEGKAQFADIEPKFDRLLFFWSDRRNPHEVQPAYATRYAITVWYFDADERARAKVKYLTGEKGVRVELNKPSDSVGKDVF
Chain of FIH (Q9NWT6 whole entry): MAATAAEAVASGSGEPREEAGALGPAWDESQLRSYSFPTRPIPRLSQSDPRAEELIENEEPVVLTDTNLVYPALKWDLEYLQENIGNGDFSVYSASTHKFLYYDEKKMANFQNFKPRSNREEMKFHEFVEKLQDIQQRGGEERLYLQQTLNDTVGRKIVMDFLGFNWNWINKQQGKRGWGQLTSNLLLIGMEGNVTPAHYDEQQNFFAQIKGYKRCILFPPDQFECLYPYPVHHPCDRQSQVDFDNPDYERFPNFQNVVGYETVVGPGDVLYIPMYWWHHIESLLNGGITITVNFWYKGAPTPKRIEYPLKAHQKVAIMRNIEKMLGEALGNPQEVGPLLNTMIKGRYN

| SMILES | inhibitory activity toward PHD2 (in words) (PHD2) | pIC50 (FIH) | pIC50 (JMJD2E) | other results |
| --- | --- | --- | --- | --- |
| O=C(O)CNC(=O)C(=O)O [1a, N-oxalylglycine, reference compound] | potent inhibitor of PHD2 | – | – | – |
| CC(C)(C)c1ccc(S(=O)(=O)Oc2ccc(C[C@@H](NC(=O)C(=O)O)C(=O)O)cc2)cc1 [7c] | No inhibitory activity | 4.43 | – | selectivity of inhibition (JMJD2E) with regard to FIH (FIH; comparison of JMJD2E FDH IC50 and FIH MALDI-TOF IC50): relatively low |
| O=C(O)C(=O)N[C@H](Cc1ccc(OS(=O)(=O)c2ccccc2)cc1)C(=O)O [7d] | – | – | 4.37 | pIC50 (JMJD2A): 4.77 |

Now from value to compound, other results behind:

| inhibitory activity toward PHD2 (in words) (PHD2) | pIC50 (FIH) | pIC50 (JMJD2E) | SMILES | other results |
| --- | --- | --- | --- | --- |
| No inhibitory activity | – | – | O=C(O)C(=O)N[C@H](Cc1ccc(OS(=O)(=O)c2ccc(F)cc2)cc1)C(=O)O [7e] | – |
| No inhibitory activity | 4.22 | – | O=C(O)C(=O)N[C@H](Cc1ccc(OS(=O)(=O)c2ccc(Br)cc2)cc1)C(=O)O [7f] | – |
| – | – | 4.33 | O=C(O)C(=O)N[C@H](Cc1ccc(OCc2ccccc2[N+](=O)[O-])cc1)C(=O)O [10k] | – |

From publication PMC2825117 (Journal of Medicinal Chemistry, 2010)
